Source: PubChem
The list is not random: actives were taken first. Their share in the collection is about 4.6%.
OX1R antag-1 = OX1R (HCRTR1) antagonists, primary screen, fluorescence, CHO/OX1R cells, Fluo-8 calcium, orexin A; Fluo-8 calcium fluorescence; inhibition, % at 5 µM; 0.43% of 330,000 active; AID 434989, 2010;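 active = inhibition above its plate's threshold, mean inhibition of all tested compounds on the plate plus 3 SD, cut at about 37% in these data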;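 also: 0% = orexin A challenge wells and 100% = SB-334867-A antagonist wells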
Target sequence (O43613 whole entry, looked up): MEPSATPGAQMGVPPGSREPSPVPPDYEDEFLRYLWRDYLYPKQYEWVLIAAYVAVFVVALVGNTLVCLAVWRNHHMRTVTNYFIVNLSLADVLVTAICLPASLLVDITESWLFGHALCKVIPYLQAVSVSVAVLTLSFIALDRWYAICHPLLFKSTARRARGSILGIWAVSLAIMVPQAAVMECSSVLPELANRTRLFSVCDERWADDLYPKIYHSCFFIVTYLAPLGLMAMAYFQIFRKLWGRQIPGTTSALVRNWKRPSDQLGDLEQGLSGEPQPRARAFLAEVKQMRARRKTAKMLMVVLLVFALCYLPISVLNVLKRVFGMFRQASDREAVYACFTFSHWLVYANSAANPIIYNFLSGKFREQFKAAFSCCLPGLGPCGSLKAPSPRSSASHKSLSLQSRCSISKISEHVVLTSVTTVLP
GPR7 antag = GPR7 receptor antagonists, primary screen, cell-based, fluorescence, single concentration. Neuropeptides B/W receptor type 1 (Homo sapiens), P48145. GPR7-expressing cells, fluorescence antagonist assay. inhibition, % at 4.4 µM. 1.1% of 290,000 active. AID 1861, 2009; in the data active = inhibition above about 16%, passing the limit was not always enough;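 also: cells stimulated with the agonist NPW; 0% = agonist with vehicle and 100% = vehicle without agonist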
TAAR1 agonist = human TAAR1 agonists, primary screen, Fluo-8 calcium fluorescence, CHO RD-HGA16 cells | Trace amine-associated receptor 1 (Homo sapiens), Q96RJ0 | vehicle wells 0%, saturating PEA agonist 100% | activation, % at 3 µM | 0.99% of 360,000 active | AID 624467, 2012;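 active = activation above the mean activation of all test compounds in the run plus 3 SD, cut at about 38% in these data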
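Assay system: CHO-derived RD-HGA16 cells with stable Gα16 and human TAAR1; timing: 17-24 h seeding, 75 min 37 °C dye, 30 min RT; read-out: % activation from peak over basal fluorescence ratio, DMSO-to-PEA scaled; measured by: kinetic Fluo-8 calcium fluorescence; benchmarks: low control DMSO, high control PEA (EC100); doses: 3 µM single concentration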
TAAR1 antag = human TAAR1 antagonists, primary screen, Fluo-8 calcium fluorescence, CHO RD-HGA16 cells; Trace amine-associated receptor 1 (Homo sapiens), Q96RJ0; antagonist; inhibition, % at 3 µM; 1.5% of 360,000 active; AID 624466, 2012;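 active = inhibition above a per-plate cutoff, the mean inhibition of test compounds on that plate plus 3 SD, cut at about 49% in these data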;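 also: 0% = DMSO plus EC80 beta-PEA response and 100% = DMSO alone without agonist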
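Assay system: CHO-derived RD-HGA16 cells stably expressing human TAAR1 plus Gα16. Timing: 140 s kinetic read after compound, 140 s after agonist. Technique: kinetic Fluo-8 calcium fluorescence measurement. Measure: % inhibition of agonist calcium response.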
OX1R antag-2 = antagonists of human orexin 1 receptor (OX1R). 1.8% of 330,000 active. AID 485270, 2010. OX1R-expressing cells, FRET antagonist read-out. inhibition, % at 6.6 µM. Orexin/Hypocretin receptor type 1 (Homo sapiens), O43613; in the data active = inhibition mostly above about 38%, no sharp cut-off; inactive = mostly below about 40%;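 also: 0% = agonist challenge alone and 100% = reference antagonist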
CHO parental Ca = ATP-evoked calcium signal inhibitors, parental CHO, primary screen, counter-screen for OX1R antagonist project, cell-based, fluorescence, Fluo-8 calcium dye; parental CHO-K1, ATP-induced calcium, Fluo-8 fluorescence; inhibition, % at 5.6 µM; 0.63% of 330,000 active;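 active = inhibition above that plate's mean sample inhibition plus 3 SD, cut at about 26% in these data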;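 also: 0% = ATP-challenged DMSO wells and 100% = DMSO wells without ATP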
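Test system: untransfected parental CHO cell line; also added: ATP stimulus; dosing: 5.6 µM, single dose; signal: calcium-sensitive Fluo-8 fluorescence; measure: percent inhibition of ATP-evoked calcium rise, normalized to controls; benchmarks: low control ATP plus DMSO, high control DMSO only; replication: one well per compound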
TAAR1 nonsel count = nonselective antagonists in TAAR1 counter-screen cells, counter-screen for hTAAR1 antagonist project, cell-based, fluorescence, calcium; shares compounds with TAAR1 antag; counterscreen cell line, antagonist mode; inhibition, % at 3 µM; 77% of 2,400 active; AID 651780, 2012; in the data active = inhibition above about 22%;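 also: CHO-Ga16 host cells stimulated with ATP at an EC80 level; 0% = agonist EC80 plus vehicle and 100% = vehicle without agonist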
TAAR1 antag conf = human TAAR1 antagonists, retest of hits, confirmation, cell-based, fluorescence | shares compounds with TAAR1 antag | TAAR1-expressing cells, fluorescence antagonist read-out | inhibition, % at 3 µM | 40% of 2,400 active; in the data active = inhibition above about 49%;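 also: CHO-Ga16 host cells challenged with agonist PEA near its EC80; 0% = agonist at EC80 plus vehicle and 100% = vehicle with no agonist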
Ga16 nonsel ag = calcium activation in Ga16-expressing cells, counter-screen for TAAR1 antagonist project, cell-based, fluorescence. shares compounds with TAAR1 antag. agonist counterscreen. activation, % at 3 µM. 18% of 2,400 active; in the data active = activation above about 12%;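 also: 0% = vehicle wells and 100% = saturating stimulus response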
TAAR1 ag count = TAAR1 activation by candidate antagonists – cell-based, fluorescence, counter-screen for TAAR1 antagonist project | shares compounds with TAAR1 antag | hTAAR1 cell line, agonist mode | activation, % at 3 µM | 2% of 2,400 active | AID 651955, 2012; in the data active = activation above about 37%;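 also: CHO cells stably expressing TAAR1 with calcium dye readout; 0% = DMSO vehicle and 100% = full agonist response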
Starred values were filed as active, the others as inactive.

Screening O=C1CC(Nc2cc(=O)[nH]c(=O)[nH]2)C(=O)N1c1ccccc1Cl (stereo not given) returned OX1R antag-1 -16, GPR7 antag -1, TAAR1 agonist 3, TAAR1 antag -11, OX1R antag-2 3 and CHO parental Ca 2.
`COc1ccc(C(C(=O)NCC2CCCO2)N(Cc2cccs2)C(=O)c2snc(C(N)=O)c2N)cc1` (stereo not given) gave OX1R antag-1 -16, GPR7 antag -8, TAAR1 agonist 19, TAAR1 antag 59*, OX1R antag-2 18, CHO parental Ca -36, TAAR1 nonsel count 23*, TAAR1 antag conf 58*, Ga16 nonsel ag 27* and TAAR1 ag count 12.
`COc1ccc(C(=O)N2CCN(c3nc4cc(C)ccc4cc3C#N)CC2)c(OC)c1` gave OX1R antag-1 -20, GPR7 antag -14, TAAR1 agonist 11, TAAR1 antag 35, OX1R antag-2 20 and CHO parental Ca -26.
For COc1ccc(Cc2c(-c3ccco3)nc3ccc(Cl)cn23)c(C)c1 the results were TAAR1 agonist 0 and TAAR1 antag -15.
Screening CC(C)CN(C(=O)COC(=O)COc1ccc2c(c1)CCC2)c1c(N)n(Cc2ccccc2)c(=O)[nH]c1=O returned OX1R antag-1 -19, TAAR1 agonist 3, TAAR1 antag -15, OX1R antag-2 18 and CHO parental Ca -8.
CCCCCc1c(-c2cccc(OC)c2)ncn1CCc1ccccc1OC was read as TAAR1 agonist 21 and TAAR1 antag 48.
Screening O=C(CC1CC1)Nc1ccc2c(c1)[C@@H]1C[C@H](CC(=O)NC3CCCC3)O[C@@H](CO)[C@@H]1O2 returned TAAR1 agonist -1, TAAR1 antag 86*, TAAR1 nonsel count -6, TAAR1 antag conf 5, Ga16 nonsel ag 1 and TAAR1 ag count 5.
For CCC(=O)N(CCc1ccccc1C)Cc1cc2ccc(C)cc2[nH]c1=O the results were OX1R antag-1 -44, GPR7 antag 2, TAAR1 agonist 20, TAAR1 antag 60*, OX1R antag-2 9, CHO parental Ca -23, TAAR1 nonsel count 28*, TAAR1 antag conf 49*, Ga16 nonsel ag 11 and TAAR1 ag count 13.
`C=C(C)C1CCC(C)=C1COC(=O)Nc1ccccc1` (stereo not given) gave OX1R antag-1 -3, GPR7 antag -6, TAAR1 agonist 21, TAAR1 antag 53*, OX1R antag-2 22, CHO parental Ca -27, TAAR1 nonsel count -2, TAAR1 antag conf 2, Ga16 nonsel ag -1 and TAAR1 ag count -3.
